Assay results published in the EternaBench riboswitch data.

System: MS2 coat protein
Test: apparent Kd, MS2 coat protein; higher = weaker binding; RNA-MaP array; FMN 200 µM where present
Summary of the method: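 Stalled E. coli RNA polymerase produced the designs on Illumina sequencing-chip clusters. SNAP-549-labelled MS2 coat protein was added from 0.7 or 1.5 nM, doubling to 3 µM, without and then with constant ligand, in 100 mM Tris-HCl pH 7.5, 80 mM KCl, 4 mM MgCl2, BSA, DTT, yeast tRNA and Tween-20. The apparent Kd is the median of filtered per-cluster fits of green signal normalised to red-channel RNA signal and control-cluster median Fmax.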

[1] = designed as: ON switch for flavin mononucleotide, no ligand
[2] = ligand present: flavin mononucleotide, designed as: ON switch for flavin mononucleotide
[3] = designed as: OFF switch for flavin mononucleotide, no ligand
[4] = ligand present: flavin mononucleotide, designed as: OFF switch for flavin mononucleotide

Sequence	apparent Kd [1] [nM]	apparent Kd [2] [nM]	apparent Kd [3] [nM]	apparent Kd [4] [nM]
CCACGUCACAUCUACAUGAGGAUCACCCAUGUCAAAAGACAUGAGGAUAUGCUACCUAAUUGGUAGCAGAAGGCAUGGACGUGG	982	64.4	–	–
UUAUUAUUUAUAGGAUAUUGAUGUUUGCUAGUACAAGAAGGAUAAACAUGAGGAUCACCCAUGUAGUUUAAGGUUAGUUUGUUU	38.1	39.4	–	–
CGAUGUUAUGCAGGAUAUCUCUCUUGAUUGAGGAGAGAAGGGCAUAGGGAGACAUACGCCUUAUUACAUGAGGAUCACCCAUGU	–	–	9.47	7.85
GGGUACAUCGGAGGAUAUCAUGUAUAUACAUGAGGAUCACCCAUGUCGUACGAGAGUACGGAGAUUGAGAAGGCCGAUGUACCG	39.4	14.4	–	–
GAGUGGAGGAGAGGAUAUACAAUGAUAAUCACUGUAGAAGGUUCUAACAUGAGGAUCACCCAUGUAGGACUAUUCCUGAGAGUU	12.8	10.3	–	–
UGGUACUAGGGAGGAUAUAGGAAGAUACAUGAGGAUCACCCAUGUUUAAGAAUGCCGAGAGGCAACUAGAAGGCCCUAGUACCU	5	4.74	–	–
CAUUCCAGGUAGAAGGGAUUACUACAUGAGGAUCACCCAUGUCGAUUGGUCAGGAUAUGCCUGUCACGACGCGUGAUGCUAAAA	382	187	–	–
GUUACAUGAGGAUCACCCAUGUAUGUGUGGGAGUAAGUGUCUUAGGAUAUCUAUUAUUUAAUGUAAGAGAAGGAAGAUUGUUGU	113	124	–	–
GCCAUCGCAUGAGGAUAUGGUCUGGUUUCCAGACCAGAAGGCAUGUCAUAAGACAUGAGGAUCACCCAUGUAGUUAAGAUGGCA	714	47.7	–	–
UGCCUUGAGUAGAAGGGCUGUGCUGUGGCACUGAGUCCUCUCGACAUGAGGAUCACCCAUGUAGAGCAGGAUAUACUCGGAUAA	–	–	5.78	7.3
AGACAGUCAGGAUAUACAUGAGGAUCACCCAUGUUGAGAUGUGAAAGGGCAGGAAUAGGUAGAAGGGACGAGAG	–	–	34.6	33.7
GUCAUGUAAGGAUAUCUUACAUGUGACUUCGGUCACUGUCAAGAGAAGGUACAUGAGGAUCACCCAUGUUCGAC	–	–	17.2	21.8
ACUGACAUGAGGAUCACCCAUGUCUUGAAUAGGUCAAAUUCACAGGAUAUGCGCUCGGCCAAGGCGCAGAAGGGUGAUGCAAUG	57.9	11.1	–	–
UGAUCUUACAUGAGGAUCACCCAUGUAGGCCAGUAACUAACCAGAAGGCACGUAGAGUAAAACAGUGAGGAUAUGGAUGACAUA	11.7	6.32	–	–
GGGUACAUCGGAGGAUAUCAUGUAAAUACAUGAGGAUCACCCAUGUCGAUGGAGACAUCGGAGAUUGAGAAGGCCGCUGUACCG	176	9.92	–	–
GAUUAACAUGAGGAUCACCCAUGUGUGAAUAUGGGAGGAUAUACGUGGACCGUAGUCCGCGUAGAAGGCCUAAUUG	279	46.1	–	–
AAUCCACAUGAGGAUCACCCAUGUGAGGAUAUGAUACUAUGUACUUCGGUACAUAGUAUCAGAAGGCACAUAAA	–	–	24.1	81
AUGUUACAUGAGGAUCACCCAUGUGAGGAUAUGUGUACCGGUAAAAAAGUGAUUGGCCACAGAAGGCAUUUGGA	–	–	33.2	35.7
CUACUCAUGUAAGGAUAUGCAGCCGAAACGGCUGCAGAAGGUACUAUAAUACAUGAGGAUCACCCAUGUAAAAUAAAUAAAGUU	33.8	14.7	–	–
AAUUAUAGGUAGAAGGUACUGACUUAUGUGUUGUAAGGAUAUACCAAAUUAUUAGAUCUCAAGUUACAUGAGGAUCACCCAUGU	9.18	7.97	–	–
CCGAUGUAAGGAUAUCGUGCAAGUUUCAAAAGAGGCUUGUGCGAGAAGGUACAUGAGGAUCACCCAUGUAGGUU	–	–	95.4	345
AUAUGUUAUUAGGAUAUUAAUGCGCGGUCGCAUUAAGAAGGAGUGACAUGAGGAUCACCCAUGUACCACGCUCA	–	–	24.3	23.3
UUAUUAUAUGUAGGAUAUGCAUAUUGUUGUUAUGCAGAAGGACAUGAGGAUCACCCAUGUGUAUUAUUGUUAUAUAUUAUAUAU	–	–	21.5	31.2
AGAAACUAGGAGAAGGACAUAUGAUUAAGACGAAACAUGAGGAUCACCCAUGUAGGAUAUCCUAGUUUCAGGAUCGUGAGAUCA	–	–	7.58	15.3
AAUAUGCAAGGAUAUACAACGUAGCUACGACGGAACGGGCUACAUGAGGAUCACCCAUGUAGAAGGUGCUACGC	–	–	15.2	16.7
AAACUGUGAGGAUAUGGUGAGUAGUGCCUGAGCGCUGCUCACCAGAAGGCACAUGAGGAUCACCCAUGUAUAAA	–	–	25.5	74.7
CGCGAAAACAUAGGAUAUUGAUACAUGAGGAUCACCCAUGUCAACCAUGAAGCUCGAAUUGUUGACAAGAAGGAUGAGGUCGCG	77.1	57.2	–	–
UAUUAAUACGAAGGAUAUGGUUACAUGAGGAUCACCCAUGUAUGUAUUUUGAUCUAAUAAUUUAACCAGAAGGUCGAAUAUAAA	–	–	40.6	77.3

Sequence	apparent Kd [1] [nM]	apparent Kd [2] [nM]	apparent Kd [3] [nM]	apparent Kd [4] [nM]
UAGCUUGAUUCUCGUGUAUACAUGAGGAUCACCCAUGUGACGCAGGAUAUAGGCGUGUUAGUAGCCUAGAAGGGCGAGCAGCGU	–	–	153	235
GCACAUGAGGAUCACCCAUGUGGUCCAGAAGGCCAGAGGGCUUGCUUUUCGCAGGCCUUUCAAAUGGAGGAUAUGGAGGGUUCU	207	42.7	–	–
UUUGGGUGGCUGGAGGAUAUUCGAGUGGUAACAUGAGGAUCACCCAUGUGUCGCGCGGUACACGAGGAGAAGGCUGGCGGCCGUU	56.5	18.9	–	–
GUCAGCUCGUGAGGAUAUACAACACUGCUUCGGCAGUGUAUUAAGUUCACAUGAGGAUCACCCAUGUAGAAGGCACGAGCUGAU	–	–	5.56	6.8
UUUGUUUAUGCAGGAUAUUGUAUUUUAUUACAUCAAGAAGGGCAUUACAUGAGGAUCACCCAUGUUAUCUUAUGGUUAACUAGU	–	–	20.8	21.3
GGGCUGUCAGGAUAUCUCGGGCUCGGGUAAACUCGGGCUCGGGAGAAGGGACAUGAGGAUCACCCAUGUGGCUC	–	–	42.1	51.5
ACUAGUUGGUAAGGAUAUCCUACACUGUUCUGACCCGUGCAAGCUACAUGAGGAUCACCCAUGUGGGAGAAGGUGCGUCAACGC	–	–	15.3	15.9
AAUUGAAACGUAGGAUAUCGCUAUUAAUUAAUUCGAGAAGGACGUACAUGAGGAUCACCCAUGUUUAAUGGUGUAGUUUAGUUG	–	–	179	252
AAGAGGCGAGGAUAUACAUGAGGAUCACCCAUGUAAUCCGGAUAAGGAAGCAUGUCGUGUAGAAGGUGCCAUGA	–	–	20.7	19.2
CUGUUCGGUGUAGGAUAUGCAUAUUCCCAUUAUGCAGAAGGACAUGAGGAUCACCCAUGUAUGUUAUUAUCAUGUGUUACAUGC	–	–	38.2	90.2
AUUUGCCUAGGAUAUACUCGGGCCCGCUCAUACUCCAAUGGACAUGAGGAUCACCCAUGUAGAAGGAGGAACCA	–	–	16	20
ACAUGCCUGUCGAUGCUCGACAUGAGGAUCACCCAUGUACAGCAGGAUAUGCAGAACUAACUCGUGCAGAAGGGCUGUACCUAA	–	–	90.8	226
GGGUGUGAAGGAUAUACAUGAGGAUCACCCAUGUGAGAGGAGAAUGUUGAGGAGGUUGGUAGAAGGUCAGGAGG	–	–	93.8	67.6
GUUAUGCAGCAGGAUAUCCAUCCGCGGUAUGAUGGAGAAGGGCUGACAUGAGGAUCACCCAUGUGCGUCCUAGG	–	–	40.3	97.1
UUAUGGAUCACAGGAUAUCCAAGGGCGCGUCUGGCGCGCUCACAUGAGGAUCACCCAUGUCGAGUGGAGAAGGGUGGUUGACGG	466	68.3	–	–
GCUGUAAAUGAGAAGGCGAUCAUGAAACAUGAUCGAGGAUAUCAUGUUUACAUGAGGAUCACCCAUGUAUGGGUAUAUUGCAGC	618	19.6	–	–
CGCACUGAUAGAGGAUAUGUUUAACAUGAGGAUCACCCAUGUGUACAAGGAUCAAUAUAUAAGUAACAGAAGGCUAUUAGUGCG	–	–	13.9	13.4
GGUGCGUAUGUGAGGAUAUGCUGGUCCUUGGAUCAGCAGAAGGCACAUGAGGAUCACCCAUGUGGUGUCGUACG	–	–	68.9	516
GCAAAGCCUGACAUGAGGAUCACCCAUGUUAGAUUGUUAUGUCAGGAUAUUGUCUAGCAACUAGACAAGAAGGGAUGCUCUGCC	377	194	–	–
GGGCCCGGAGGAUAUACAUGAGGAUCACCCAUGUAUUUGGGCCCUAUUGGGCCCGGGUGUAGAAGGCCGGGUUU	–	–	15.7	21.4
UCGAUCGUAUGAGGAUAUGGUACACAAAGUGUACCAGAAGGCAUGUCAAUAGACAUGAGGAUCACCCAUGUAUUAUCGAUCGAA	361	51.7	–	–
AUCAGCUCGUCAGGAUAUACGUCACUGCGUUAGCAGUGUGGUAAGAUCACAUGAGGAUCACCCAUGUAGAAGGGACGAGCUGAU	–	–	13.8	263
CUGGUUGUCGAGGAUAUGCACCAGCUCGCUGACGCAGAAGGCGACACAUGAGGAUCACCCAUGUCGGUUCGCGU	–	–	21.9	32.9
CAGCAAUGUAAGAAGGCUGCUCCGAUUAGGAGCAGAGGAUAUUACAUGAGGAUCACCCAUGUAUAAAAUAAUAGCUGAAAUAAU	–	–	6.37	7.69
CUUGUUUAUGUAGGAUAUGCCUGGCGUGCCUUUGCAGAAGGACAUGAGGAUCACCCAUGUAACAUGAGGCUCCACCUUGUCGCC	–	–	143	141
CGUGAACAUGAGGAUCACCCAUGUGAAAAACGUAGAGGAUAUGUCACAUGAGUGUAAAAGACAGAAGGCUAUCGUG	151	27.1	–	–
UGGUACUAGGGAGGAUAUGGGAAGAUACAUGAGGAUCACCCAUGUUCAAGAAUGCCGAGAGGCAACUAGAAGGCCCUAGUACCU	928	46.2	–	–
